pIC50: −log10 of the molar value. The source made the active and inactive calls. No cut-off for these calls is given here.
How the values were obtained:
HEK293 = assay: Cytotoxicity against human HEK293 cells at 40 uM after 72 hrs by resazurin dye based fluorescence assay; type: cell-based; conditions: hek293, 72 h
Procedure, shortened: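 HEK293 cells grown in DMEM with 10% FBS, seeded at 2000 cells/well 24 h before dosing. Compounds given as in the parasite assay (top 40 μM), 72 h at 37 °C and 5% CO2. Medium then replaced with 44 μM resazurin; fluorescence (530/595 nm) read after a further 5–6 h. Normalized to in-plate controls.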

Plasmodium falciparum [1] = assay: Antiplasmodial activity against drug-sensitive Plasmodium falciparum 3D7 ring stage infected in human erythrocytes after 72 hrs by DAPI staining based method; type: functional, organism-based; conditions: 3D7, 72 h
Procedure, shortened: (§1)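 Sorbitol-synchronized ring-stage parasites in O+ erythrocytes (2% parasitemia, 0.3% hematocrit), culture medium RPMI-1640 with Albumax and human serum. 16-point dilution series, 40 μM to 0.5 nM, 72 h at 95% N2/5% O2/5% CO2. Parasites stained with DAPI in Triton X-100/saponin permeabilization buffer, counted by confocal imaging. Normalized to 0.4% DMSO and 5 μM puromycin controls. IC50 from four-parameter logistic fit.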

Plasmodium falciparum [2] = assay: Antiplasmodial activity against 4-aminoquinoline/antifolates-resistant Plasmodium falciparum Dd2 ring stage infected in human erythrocytes at 40 uM after 72 hrs by DAPI staining based method; type: functional
Procedure, shortened: (§2)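 Sorbitol-synchronized ring-stage parasites at 2% parasitemia, 0.3% hematocrit in human O+ erythrocytes. Culture medium: RPMI-1640 with glutamine, hypoxanthine, Albumax, human serum. 16-point concentration-response, 40 μM to 0.5 nM. Incubated 72 h under 95% N2, 5% O2, 5% CO2. DAPI added in permeabilization buffer (Triton X-100, saponin, EDTA). Parasites counted by confocal high-content imaging. Normalized to DMSO and 5 μM puromycin controls. IC50 from four-parameter logistic fit.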

Plasmodium falciparum [3] = assay: Antiplasmodial activity against 4-aminoquinoline/antifolates-resistant Plasmodium falciparum Dd2 ring stage infected in human erythrocytes after 72 hrs by DAPI staining based method; type: functional, organism-based; conditions: Dd2, 72 h
Procedure, shortened: as §2, with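 “erythrocytes.” for “erythrocytes. Culture medium: RPMI-1640 with glutamine, hypoxanthine, Albumax, human serum.”, “nM.” for “nM. Incubated 72 h under 95% N2, 5% O2, 5% CO2.”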

Plasmodium falciparum [4] = assay: Antiplasmodial activity against drug-sensitive Plasmodium falciparum 3D7 ring stage infected in human erythrocytes at 40 uM after 72 hrs by DAPI staining based method; type: functional, organism-based; procedure, shortened: as §1

SMILES | Activity (HEK293; 40 µM) | pIC50 (Plasmodium falciparum [1]) | further results
Cc1c(O)c([C@@H](CC(C)C)C2=C(O)C(C)(C)C(=O)C(C)(C)C2=O)c(O)c2c1O[C@H](c1ccccc1)CC2=O | 75% | 5.49 | –
Cc1c(O)c2c(c3c1OC1=C(C(=O)C(C)(C)C(=O)C1(C)C)[C@H]3CC(C)C)O[C@H](c1ccccc1)CC2=O | Non-Toxic | 5.14 | –
Cc1c(O)c2c(c3c1OC1=C(C(=O)C(C)(C)C(=O)C1(C)C)[C@@H]3CC(C)C)O[C@H](c1ccccc1)CC2=O | Non-Toxic | 5.14 | –
Cc1c(O)c([C@H](CC(C)C)C2=C(O)C(C)(C)C(=O)C(C)(C)C2=O)c(O)c2c1O[C@H](c1ccccc1)CC2=O | 75% | 5.49 | –
CCc1nc(N)nc(N)c1-c1ccc(Cl)cc1 [PYRIMETHAMINE] | 62% | – | Activity (Plasmodium falciparum [2]): 62%
C[C@H]1[C@H](OC(=O)CCC(=O)O)O[C@@H]2O[C@@]3(C)CC[C@H]4[C@H](C)CC[C@@H]1[C@@]24OO3 [ARTESUNATE] | – | 9.00 | Activity (HEK293; 20 µM, in the assay text read “20 uM” for “40 uM”): 94%
Cc1c2c(c(O)c3c1OC1=C(C(=O)C(C)(C)C(=O)C1(C)C)C3CC(C)C)C(=O)C[C@@H](c1ccccc1)O2 (stereo not given in full) | Non-Toxic | 5.01 | pIC50 (Plasmodium falciparum [3]): 4.92
CCN(CC)CCCC(C)Nc1ccnc2cc(Cl)ccc12 (stereo not given) [CHLOROQUINE] | Non-Toxic | – | –
C[C@H]1[C@@H](O)O[C@@H]2O[C@@]3(C)CC[C@H]4[C@H](C)CC[C@@H]1[C@@]24OO3 [ARTENIMOL] | – | 9.40 | Activity (HEK293; 20 µM, in the assay text read “at 20 uM” for “at 40 uM”): 83%; pIC50 (Plasmodium falciparum [3]): 9.37
CC(C)CC[C@]1(O)[C@H](O)C(C)(C)[C@@H](O)C(C)(C)[C@@H]1O | Non-Toxic | – | Activity (Plasmodium falciparum [2]): inactive; Activity (Plasmodium falciparum [4]): inactive
CC(C)C[C@H]1C[C@@]2(CC[C@H]3C[C@@H]2C3(C)C)OC2=C1C(=O)C(C)(C)C(=O)C2(C)C | Non-Toxic | 4.78 | Activity (Plasmodium falciparum [2]): inactive

From ChEMBL document CHEMBL4145643, “Antiplasmodial β-Triketone-Flavanone Hybrids from the Flowers of the Australian Tree Corymbia torelliana” (J Nat Prod, 2018)
